Experiment [1] can be described thus: Her2 expression decrease, cell viability multiplex – SKBR3 breast tumor cells, AlphaScreen, ATP viability, primary screen (AID 461;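 active = Her2 level under about 52% in both replicate screens, with viability over 70% of control, limit read from the data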;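 for Her2 level: lower value means less Her2 protein in the cells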;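 for viability: percent of carrier control wells set as 100% viability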). The settings on record: SKBR3 Her2 protein level, 18-24 h, measured here: SKBR3 viability, ATP luminescence, at 10 µM.
For experiment [2], the target named is Receptor tyrosine-protein kinase erbB-2 (Homo sapiens) (UniProt P04626). The description is as above. The settings on record: 18-24 h, at 10 µM, stronger effect = lower value.
The nature of experiment [3]: reduced viability of SK-BR-3 breast cancer cells – cell-based, 24 h, human, pilot screen (AID 572).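 Note: compound exposure lasted between 18 and 24 h rather than exactly 24 h; 100% = carrier-treated control wells.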 The settings on record: SK-BR-3 viability, CellTiter-Glo luminescence, at 10 µM, stronger effect = lower value.
The nature of experiment [4]: HUVEC growth inhibition – cell-based, human, primary screen (AID 575;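 active = viability at or below 30% in both replicate assays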;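 note: 100% = median of untreated cell wells with 0.1% DMSO on each plate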). To be noted: HUVEC proliferation, CellTiter-Glo luminescence, 72 h; at 10 µM; stronger effect = lower value. In outline:
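Test system: primary human umbilical vein endothelial cells. Quantity: 1250 cells/well. Compound: single 10 µM dose, 0.1% DMSO, from 5x medium stock. Timing: 72 h treatment at 37 °C. Detection: ATP-based CellTiter-Glo luminescent read. Benchmarks: vehicle and MePR control wells. Format: 384-well plates coated with collagen.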

Experiment [5] in a line: H69AR cell proliferation blockers – human, duplicate replicates, primary screen (AID 580;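 active = viability at or under a set limit in both replicates, limit being median viability minus 3 SD, cut at about 48% in these data, passing the limit was not always enough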;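 note: 100% = mean luminescence of untreated wells and 0% = no signal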). The settings on record: H69AR lung tumor cells viability, ATP luminescence, 72 h; at 10 µM; stronger effect = lower value.
Experiment [6] can be described thus: MRP1 drug-resistance reversers in H69AR cells – cell-based, doxorubicin co-treatment, pilot screen (AID 601;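 active = viability loss from added drug above about 55%, and viability with drug at most 40%, in both replicates, limit read from the data, passing the limit was not always enough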). The settings on record: CellTiter-Glo, 72 h, at 10 µM; for differential viability (reversal): stronger effect = higher value.
A short description of experiment [7]: yeast transport mutant growth inhibition pilot in 384-well plates, post-Golgi transport modulator project (AID 636; in the data active = inhibition above about 31%). To be noted: absorbance 615 nm, about 18 h, stronger effect = higher value.
Experiment [8] in a line: growth suppression of yeast trafficking mutant, preliminary HTS, modulators of trafficking downstream of Golgi apparatus project, 1536-format plate, OD 615 nm (AID 637; in the data active = inhibition above about 30%). The settings on record: yeast transport mutant growth, absorbance 615 nm, 18 h; stronger effect = higher value.
Where [9] appears, read: H69AR cells + 2 uM doxorubicin, measured here: viability with 2 uM doxorubicin, stronger effect = lower value.
Where [10] appears, read: H69AR cells, compound alone cytotoxicity.

Activity calls are given as the source filed them.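 Rule for the calls, unless noted: active = viability at or below 10% of carrier control in both of two separate runs; inconclusive = viability at or below 10% in only one of the two runs; inactive = the rest.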

Sequence of Receptor tyrosine-protein kinase erbB-2 (Homo sapiens) (P04626 whole entry, looked up): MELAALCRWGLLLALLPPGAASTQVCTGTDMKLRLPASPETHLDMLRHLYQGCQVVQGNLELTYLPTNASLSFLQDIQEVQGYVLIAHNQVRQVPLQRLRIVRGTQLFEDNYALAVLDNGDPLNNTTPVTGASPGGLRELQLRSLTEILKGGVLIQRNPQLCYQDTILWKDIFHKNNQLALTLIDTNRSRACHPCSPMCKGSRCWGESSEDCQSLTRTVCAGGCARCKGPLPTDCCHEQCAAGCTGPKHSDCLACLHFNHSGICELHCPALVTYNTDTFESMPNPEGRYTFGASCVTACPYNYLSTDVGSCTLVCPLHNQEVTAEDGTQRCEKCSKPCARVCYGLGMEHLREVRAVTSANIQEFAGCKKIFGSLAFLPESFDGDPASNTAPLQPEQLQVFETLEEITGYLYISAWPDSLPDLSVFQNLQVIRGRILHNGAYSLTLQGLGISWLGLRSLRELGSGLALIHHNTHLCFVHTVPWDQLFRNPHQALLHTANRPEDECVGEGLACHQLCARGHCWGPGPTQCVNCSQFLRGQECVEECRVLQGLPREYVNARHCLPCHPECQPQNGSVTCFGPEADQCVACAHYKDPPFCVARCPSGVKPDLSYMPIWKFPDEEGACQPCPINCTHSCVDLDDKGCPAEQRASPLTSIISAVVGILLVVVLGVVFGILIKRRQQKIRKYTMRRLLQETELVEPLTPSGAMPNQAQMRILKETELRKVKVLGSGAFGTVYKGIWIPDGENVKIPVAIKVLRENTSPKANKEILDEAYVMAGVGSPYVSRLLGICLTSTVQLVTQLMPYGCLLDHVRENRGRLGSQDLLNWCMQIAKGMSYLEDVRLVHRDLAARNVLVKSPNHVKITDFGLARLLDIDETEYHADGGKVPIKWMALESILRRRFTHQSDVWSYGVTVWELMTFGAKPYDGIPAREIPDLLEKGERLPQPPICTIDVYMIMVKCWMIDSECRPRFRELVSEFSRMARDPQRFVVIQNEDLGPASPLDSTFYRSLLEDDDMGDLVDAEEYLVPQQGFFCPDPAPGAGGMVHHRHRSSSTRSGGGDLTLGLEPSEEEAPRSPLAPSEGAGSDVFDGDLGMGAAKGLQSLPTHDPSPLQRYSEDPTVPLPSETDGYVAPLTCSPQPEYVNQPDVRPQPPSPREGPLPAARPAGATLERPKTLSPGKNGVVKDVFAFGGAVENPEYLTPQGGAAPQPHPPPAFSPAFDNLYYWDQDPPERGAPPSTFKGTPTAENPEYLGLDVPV

Take `CCc1ccc(NS(=O)(=O)c2ccc3[nH]cc(C(=O)N4CCCCC4)c(=O)c3c2)cc1`: the viability in experiment [1] is 124%; in experiment [3] it was 124% (inactive); in experiment [4], 102% (inactive); in experiment [5], 89.6% (inactive); in experiment [6] (setting [9]), 84%; in experiment [6] (setting [10]), 89.6%. In addition, the Her2 level in experiment [2] is 92% (inactive). Moreover, the differential viability (reversal) in experiment [6] (H69AR cells + 2 uM doxorubicin) is 5.6% (inactive). The figures for the inhibition in experiment [7] and in experiment [8] were -5.66% (inactive) and -0.81% (inactive), respectively.
For `N#CC(C(=O)CCN1C(=O)C2CC=CCC2C1=O)c1nc2ccccc2[nH]1` (stereo not given), the viability in experiment [1] is 116%; in experiment [3], 116% (inactive); in experiment [4] it was 95.9% (inactive); in experiment [5], 91.1% (inactive); in experiment [6] (setting [9]), 87.2%; in experiment [6] (setting [10]), 91.1%. For the same compound, in experiment [2], the Her2 level is 98% (inactive). Moreover, the differential viability (reversal) in experiment [6] (H69AR cells + 2 uM doxorubicin) was 3.88% (inactive). The values for the inhibition in experiment [7] and in experiment [8] were -5.07% (inactive) and 6.23% (inactive), respectively.
In the case of `CC1CCCN(C(=O)CN2CCN(C(=O)c3ccco3)CC2)C1` (stereo not given), the viability in experiment [1] was 95.5%; in experiment [3] it was 95.5% (inactive); in experiment [4] it was 91.2% (inactive); in experiment [5], 93.2% (inactive); in experiment [6] (setting [9]), 81.6%; in experiment [6] (setting [10]), 93.2%. Moreover, the Her2 level in experiment [2] was 89.5% (inactive). Also, the differential viability (reversal) in experiment [6] (H69AR cells + 2 uM doxorubicin) was 11.7% (inactive). In addition, the values for the inhibition in experiment [7] and in experiment [8] were -4.13% (inactive) and -1.8% (inactive), respectively.
In the case of `CCOC(=O)c1c(N)nn(C(=O)C(C)C)c1-c1ccccc1`, the viability in experiment [1] was 97%; in experiment [3] it was 97% (inactive); in experiment [4], 82.5% (inactive); in experiment [5], 109% (inactive); in experiment [6] (setting [9]) it was 94%; in experiment [6] (setting [10]) it was 109%. In addition, in experiment [2], the Her2 level was 119% (inactive). For the same compound, the differential viability (reversal) in experiment [6] (H69AR cells + 2 uM doxorubicin) was 15% (inactive). The inhibition in experiment [7] was -5.95% (inactive); in experiment [8], -9.34% (inactive).
`Cc1nc(C)c2c(c1C(F)(F)F)-c1ccccc1C2(F)F`: the viability was 98% in experiment [1]; 98% (inactive) in experiment [3]; 102% (inactive) in experiment [4]; 105% (inactive) in experiment [5]; 88.9% in experiment [6] (setting [9]); 105% in experiment [6] (setting [10]). In addition, the Her2 level in experiment [2] is 98% (inactive). Further, the differential viability (reversal) in experiment [6] (H69AR cells + 2 uM doxorubicin) was 16.4% (inactive). The results for the inhibition in experiment [7] and in experiment [8] were -4.4% (inactive) and -5.08% (inactive), respectively.
`COc1ccc(Cc2nc(-c3ccc(Br)cc3)no2)cc1`: the viability in experiment [1] was 72.5%; in experiment [3] it was 72.5% (inactive); in experiment [4] it was 92.8% (inactive); in experiment [5], 98.2% (inactive); in experiment [6] (setting [9]) it was 101%; in experiment [6] (setting [10]) it was 98.2%. In experiment [2], the Her2 level was 106% (inactive). Moreover, the differential viability (reversal) in experiment [6] (H69AR cells + 2 uM doxorubicin) was -2.99% (inactive). For the same compound, the inhibition was -0.13% (inactive) in experiment [7] and -12.3% (inactive) in experiment [8].
As for `CCN(CC)C(=O)C1CCC(CNS(=O)(=O)c2cccc3cccnc23)CC1` (stereo not given), the viability was 92% in experiment [1]; 92% (inactive) in experiment [3]; 89.9% (inactive) in experiment [4]; 99.2% (inactive) in experiment [5]; 97.1% in experiment [6] (setting [9]); 99.2% in experiment [6] (setting [10]). Further, the Her2 level in experiment [2] was 97% (inactive). In experiment [6] (H69AR cells + 2 uM doxorubicin), the differential viability (reversal) is 2.08% (inactive). Moreover, the inhibition in experiment [7] is -1.87% (inactive); in experiment [8], -2.3% (inactive).
For `Cc1cccc(N(C)C(=O)c2coc(=O)c3ccccc23)c1`, the viability in experiment [1] is 85%; in experiment [3] it was 85% (inactive); in experiment [4] it was 82.9% (inactive); in experiment [5], 85.8% (inactive); in experiment [6] (setting [9]), 88.7%; in experiment [6] (setting [10]) it was 85.8%. Besides, the Her2 level in experiment [2] was 81% (inactive). Moreover, the differential viability (reversal) in experiment [6] (H69AR cells + 2 uM doxorubicin) is -2.86% (inactive). For the same compound, the inhibition in experiment [7] was -3.16% (inactive); in experiment [8], -1.64% (inactive).
`Cc1cccc2cc(CN(Cc3nnnn3C3CCCC3)C3CCCCC3)c(=O)[nH]c12`: the viability in experiment [1] is 84.5%; in experiment [3], 84.5% (inactive); in experiment [4], 72.7% (inactive); in experiment [5] it was 79.4% (inactive); in experiment [6] (setting [9]), 78.9%; in experiment [6] (setting [10]), 79.4%. The Her2 level in experiment [2] is 109% (inactive). In addition, in experiment [6] (H69AR cells + 2 uM doxorubicin), the differential viability (reversal) is 0.525% (inactive). The inhibition in experiment [7] is -1.71% (inactive); in experiment [8], -10.2% (inactive).
For the compound `Cc1onc(-c2ccccc2)c1C(=O)N1CCOCC1`, the viability in experiment [1] is 110%; in experiment [3] it was 110% (inactive); in experiment [4], 99.3% (inactive); in experiment [5], 107% (inactive); in experiment [6] (setting [9]) it was 94.4%; in experiment [6] (setting [10]), 107%. Further, the Her2 level in experiment [2] is 87% (inactive). The differential viability (reversal) in experiment [6] (H69AR cells + 2 uM doxorubicin) is 12.6% (inactive). The inhibition is -3.42% (inactive) in experiment [7] and -2.83% (inactive) in experiment [8].
For the compound `CCN(CC)C(=O)C1=C(C)NC(=O)NC1c1c(F)cccc1Cl` (stereo not given), the viability was 108% in experiment [1]; 108% (inactive) in experiment [3]; 96.8% (inactive) in experiment [4]; 101% (inactive) in experiment [5]; 87.2% in experiment [6] (setting [9]); 101% in experiment [6] (setting [10]). Also, in experiment [2], the Her2 level is 108% (inactive). The differential viability (reversal) in experiment [6] (H69AR cells + 2 uM doxorubicin) is 13.7% (inactive). The inhibition was -3.82% (inactive) in experiment [7] and 4.92% (inactive) in experiment [8].
Regarding `CC(C)C(C(=O)Nc1ccc2c(c1)OCO2)N1C(=O)c2ccccc2C1=O` (stereo not given), the viability was 122% in experiment [1]; 122% (inactive) in experiment [3]; 94.3% (inactive) in experiment [4]; 96.1% (inactive) in experiment [5]; 94.1% in experiment [6] (setting [9]); 96.1% in experiment [6] (setting [10]). The Her2 level in experiment [2] was 92% (inactive). Also, in experiment [6] (H69AR cells + 2 uM doxorubicin), the differential viability (reversal) is 2.06% (inactive). Also, the results for the inhibition in experiment [7] and in experiment [8] were -4.03% (inactive) and 1.15% (inactive), respectively.
Turning to `O=c1c2ccccc2nc(SCc2cn3ccsc3n2)n1-c1ccc(F)cc1`, the viability was 73% in experiment [1]; 73% (inactive) in experiment [3]; 64.6% (inactive) in experiment [4]; 102% (inactive) in experiment [5]; 115% in experiment [6] (setting [9]); 102% in experiment [6] (setting [10]). For the same compound, the Her2 level in experiment [2] is 102% (inactive). Moreover, the differential viability (reversal) in experiment [6] (H69AR cells + 2 uM doxorubicin) is -13.3% (inactive). In addition, the figures for the inhibition in experiment [7] and in experiment [8] were -6.44% (inactive) and 1.43% (inactive), respectively.
`O=C(CN1CCN(C2CCCCC2)CC1)Nc1ccccc1-c1ccccc1`: the viability in experiment [1] is 90.5%; in experiment [3], 90.5% (inactive); in experiment [4], 91.4% (inactive); in experiment [5], 84.7% (inactive); in experiment [6] (setting [9]), 76.7%; in experiment [6] (setting [10]), 84.7%. Besides, the Her2 level in experiment [2] was 61% (inactive). Besides, the differential viability (reversal) in experiment [6] (H69AR cells + 2 uM doxorubicin) was 7.96% (inactive). Further, the inhibition in experiment [7] is -3.24% (inactive); in experiment [8], 1.9% (inactive).

Source of the values: PubChem BioAssay.
